In the library only some 6.9% were active in any assay of this set; here they are far more common.
PostGolgi yeast = growth inhibition of a yeast mutant, post-Golgi transport screen. post-Golgi transport phenotypic cell assay. inhibition, % at 10 µM. actives 0.9% (n = 98,000). AID 739;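 note: yeast cells grown in 1536-well plates; yeast grown about 18 h at 30C before absorbance read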
Calb biofilm kill = kills Candida albicans biofilms; C. albicans biofilm + clotrimazole, Alamar Blue; inhibition, % at 6 µM; actives 0.14% (n = 85,000); AID 834;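 active = inhibition above 20%; inactive = inhibition below 20%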;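 note: preformed 24 hr biofilms exposed to compound for 48 hr; 0% = biofilm without compound and 100% = blank killed by clotrimazole plus chlorhexidine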
tolC growth inh = blocks growth of E. coli BW25113 tolC mutant; OD615; growth inhibition, % at 10 µM (by protocol); actives 2.2% (n = 65,000);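 active = growth inhibition at or above a cutoff equal to the mean over every tested compound plus 3 SD, cut at about 60% in these data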;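 note: growth measured after 20 h incubation at 37 °C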
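Test system: tolC-deleted E. coli BW25113 | Medium: LB with kanamycin 50 µg/mL | Compound dosing: Single concentration, 10 µM final per compound | Schedule: 37 °C, 20 h exposure | Measured by: OD at 615 nm | Evaluation: Percent growth inhibition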
PostGolgi ctrl = yeast control strain growth, post-Golgi counter-screen; efflux-deficient yeast background strain, growth absorbance A615, 16 h; actives 5% (n = 98,000); inhibition, % at 10 µM
PTK2B oligo ant = antagonists of human Pyk2 oligomerization; actives 0.83% (n = 99,000); Q293 cells, Pyk2 FERM NanoBiT luminescence; stronger effect = lower value; Q14289; AID 1347419; z-score (the deposit names both 25 µM and 10 µM);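 active = Z-score of -3 or lower, scaled per plate to the spread of control and sample wells; inactive = z-score above -3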;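 note: negative z-score means lost luminescence so less FERM oligomerization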
FAK blocker = blocks human focal adhesion kinase activity; Q05397; biochemical FAK kinase activity assay; inhibition, %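 (tested at 7 µM)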; actives 0.84% (n = 97,000); AID 727; in the data active = inhibition above about 19%;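 note: 0% = DMSO and 100% = reference compound high control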
Target sequence (Q05397 whole entry, looked up): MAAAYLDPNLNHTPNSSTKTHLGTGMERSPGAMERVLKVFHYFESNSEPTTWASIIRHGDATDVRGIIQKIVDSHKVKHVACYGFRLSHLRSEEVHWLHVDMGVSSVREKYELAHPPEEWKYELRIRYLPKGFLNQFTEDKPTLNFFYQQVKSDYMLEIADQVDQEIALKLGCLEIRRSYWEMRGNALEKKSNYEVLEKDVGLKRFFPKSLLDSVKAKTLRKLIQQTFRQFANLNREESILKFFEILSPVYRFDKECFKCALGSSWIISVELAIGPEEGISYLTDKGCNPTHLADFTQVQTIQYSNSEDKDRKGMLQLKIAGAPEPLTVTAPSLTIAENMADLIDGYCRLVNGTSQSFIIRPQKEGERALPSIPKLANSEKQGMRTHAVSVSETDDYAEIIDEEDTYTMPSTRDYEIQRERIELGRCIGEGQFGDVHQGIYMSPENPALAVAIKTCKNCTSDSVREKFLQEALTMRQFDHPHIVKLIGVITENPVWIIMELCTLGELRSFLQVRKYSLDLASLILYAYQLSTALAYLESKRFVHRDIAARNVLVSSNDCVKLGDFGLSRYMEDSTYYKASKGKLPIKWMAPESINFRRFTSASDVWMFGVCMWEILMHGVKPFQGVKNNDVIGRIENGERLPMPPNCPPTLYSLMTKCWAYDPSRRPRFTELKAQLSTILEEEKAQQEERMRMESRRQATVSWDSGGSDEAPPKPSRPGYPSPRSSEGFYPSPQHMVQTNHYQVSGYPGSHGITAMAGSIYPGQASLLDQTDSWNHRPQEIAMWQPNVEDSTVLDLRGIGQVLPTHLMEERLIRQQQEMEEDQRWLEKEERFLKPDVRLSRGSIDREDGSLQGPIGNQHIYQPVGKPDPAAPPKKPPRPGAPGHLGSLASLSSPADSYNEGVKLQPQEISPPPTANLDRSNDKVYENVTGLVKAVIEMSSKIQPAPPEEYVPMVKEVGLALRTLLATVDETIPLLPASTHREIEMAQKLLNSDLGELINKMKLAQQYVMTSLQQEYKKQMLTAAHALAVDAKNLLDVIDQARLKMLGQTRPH
* hit, by the source's call. Cut-off read from the data, not from the text of the source, unless noted: active = inhibition above about 30%; inactive = the rest.

Screening CCOC(=O)C1CCN(C(=O)COc2ccc(S(=O)(=O)NC(C)C)cc2)CC1 returned PostGolgi yeast 14, Calb biofilm kill 3, tolC growth inh -7, PostGolgi ctrl -6, PTK2B oligo ant 1.1 and FAK blocker -3.
`O=C(Nc1nc2c(ccc3ccccc32)s1)c1ccco1` gave PostGolgi yeast 0, tolC growth inh 55, PostGolgi ctrl 9, PTK2B oligo ant -3.3* and FAK blocker 0.
`N#C/C(=C\c1ccc(Cl)cc1)c1nc2ncccc2[nH]1` gave PostGolgi yeast 27, PostGolgi ctrl 48*, PTK2B oligo ant -0.84 and FAK blocker 8.
`O=C(NCc1ccccc1)c1c(O)c2cccc3c2n(c1=O)CCC3` gave PostGolgi yeast 10, Calb biofilm kill 10, tolC growth inh 19, PostGolgi ctrl 9, PTK2B oligo ant -0.67 and FAK blocker -3.
For CCOc1ccc(C(=O)Nc2ccccc2N2CCCC2)cc1 the results were PostGolgi yeast 9, Calb biofilm kill 6, PostGolgi ctrl 8, PTK2B oligo ant 0.25 and FAK blocker 1.
For Cc1ccc(N(C(=O)CCC(=O)Nc2cc(C)on2)C(C(=O)NC2CCCC2)c2cccs2)cc1 (stereo unspecified) the results were PostGolgi yeast 0, Calb biofilm kill 3, PostGolgi ctrl 36*, PTK2B oligo ant -1.2 and FAK blocker 2.
For CCOC(=O)Cn1c(=O)oc2cc(S(=O)(=O)Nc3ccc(N(CC)CC)cc3C)ccc21 the results were PostGolgi yeast -1, Calb biofilm kill 6, tolC growth inh 21, PostGolgi ctrl 9 and FAK blocker -2.
`CCOc1ccc(N(CC(=O)Nc2ccc(C)c(C)c2)S(=O)(=O)c2c(C)noc2C)cc1` gave PostGolgi yeast 4, Calb biofilm kill 3, tolC growth inh 61* and PostGolgi ctrl 25.
O=c1c2ccccc2nc(SCc2cn3ccsc3n2)n1-c1ccccc1F was read as PostGolgi yeast 4, Calb biofilm kill 7, tolC growth inh 65*, PostGolgi ctrl 8, PTK2B oligo ant -3.5* and FAK blocker 7.
CCN(CC)CCCNC(=O)c1ccc(Cl)c(S(=O)(=O)Nc2ccccc2OC)c1 was read as PostGolgi yeast -2, PostGolgi ctrl 1, PTK2B oligo ant 1.9 and FAK blocker 1.
COc1cc(/C=N/NC(=O)COc2ccc(Cl)cc2)ccc1OS(=O)(=O)c1ccc(C)cc1 was read as PostGolgi yeast 1, PostGolgi ctrl 17, PTK2B oligo ant 0.4 and FAK blocker 0.
`CC(C)(C)Sc1ccc(N)nc1` gave PostGolgi yeast 1, tolC growth inh -31, PostGolgi ctrl 0, PTK2B oligo ant 0.46 and FAK blocker -1.
For Cc1cccc(NCCC(=O)c2ccc(Br)cc2)c1 the results were PostGolgi yeast -3, PostGolgi ctrl -1, PTK2B oligo ant 0.12 and FAK blocker -1.
O=[N+]([O-])/C=C/c1cn(Cc2ccccc2)c2ccccc12 was read as PostGolgi yeast -1, PostGolgi ctrl 43*, PTK2B oligo ant -0.49 and FAK blocker 13.
For CC1CCN(c2cc(C#N)c(C#N)cc2[N+](=O)[O-])CC1 the results were PostGolgi yeast 0, PostGolgi ctrl 76*, PTK2B oligo ant -0.37 and FAK blocker 5.
COc1cc2oc3ccccc3c2cc1N(CC(=O)N(C)C)S(=O)(=O)c1ccc(C)cc1 was read as PostGolgi yeast -3, PostGolgi ctrl 16, PTK2B oligo ant -0.36 and FAK blocker 1.
`COc1cc(-n2c3nc4ccccc4nc3c3c(=O)n(Cc4ccco4)cnc32)cc(OC)c1OC` gave Calb biofilm kill 2, tolC growth inh -5 and FAK blocker 0.
Screening N#C/C(=C/c1ccc(OCc2ccccc2)cc1)C(=O)NC1CCCCC1 returned PostGolgi yeast 8, PostGolgi ctrl 1, PTK2B oligo ant 0.96 and FAK blocker -1.
Screening NC(=O)c1c(NC(=O)CN2C(=O)CCC2=O)sc2c1CCCCC2 returned PostGolgi yeast 32*, tolC growth inh -18, PostGolgi ctrl -9 and FAK blocker 8.
COc1ccccc1N(C(=O)c1snc(C(N)=O)c1N)C(C(=O)NC1CCCC1)c1ccco1 (stereo unspecified) was read as PostGolgi yeast 4, Calb biofilm kill 9, tolC growth inh 14, PostGolgi ctrl 3, PTK2B oligo ant -0.99 and FAK blocker 7.
N#CC1=C(N)NC(SCc2ccccc2)=C(C#N)C12CCCCC2 was read as PostGolgi yeast 103*, Calb biofilm kill 5, tolC growth inh 62*, PostGolgi ctrl 91*, PTK2B oligo ant -0.95 and FAK blocker 7.
`COC(=O)c1cc(NC(=O)C2COc3ccccc3O2)ccc1Cl` (stereo unspecified) gave PostGolgi yeast -3, tolC growth inh 40, PostGolgi ctrl 30*, PTK2B oligo ant 0.43 and FAK blocker 1.
Screening O=C(CCC1CCCC1)NCc1cccs1 returned PostGolgi yeast 3, Calb biofilm kill 2, PostGolgi ctrl 1, PTK2B oligo ant -0.12 and FAK blocker 0.
O=C1CC(c2cccc(Br)c2)c2cc3c(cc2N1)CCC3 (stereo unspecified) was read as PostGolgi yeast 19, PostGolgi ctrl 90*, PTK2B oligo ant -0.49 and FAK blocker 3.
Screening CCC(=O)Nc1ccc2nc(C)n(CC(=O)Nc3ccccc3)c(=O)c2c1 returned PostGolgi yeast -27, Calb biofilm kill 4, tolC growth inh -12, PostGolgi ctrl -8, PTK2B oligo ant -0.36 and FAK blocker -4.
Screening FC(F)(F)c1nnc(-c2ccccc2)nc1Oc1ccc(Cl)cc1Cl returned PostGolgi yeast 8, PostGolgi ctrl 34*, PTK2B oligo ant 0.42 and FAK blocker -7.
CCCCn1cnc2c([nH]c3cc(OC)ccc32)c1=O was read as PostGolgi yeast -16, Calb biofilm kill 5, PostGolgi ctrl 22, PTK2B oligo ant -0.96 and FAK blocker 2.
c1cncc(-c2nc(N3CCCCCC3)c3ccccc3n2)c1 was read as PostGolgi yeast -10, Calb biofilm kill 0, tolC growth inh 95*, PostGolgi ctrl 66*, PTK2B oligo ant -1.6 and FAK blocker 13.
CCc1nc2ccccc2c(C(=O)OCc2nnc(-c3ccccc3)o2)c1C was read as PostGolgi yeast -4, PostGolgi ctrl 25, PTK2B oligo ant -2 and FAK blocker 0.
For CCOC(=O)C1CCN(C(=O)CCc2nc3ccccc3[nH]2)CC1 the results were PostGolgi yeast -5, Calb biofilm kill 2, tolC growth inh -23, PostGolgi ctrl -4 and PTK2B oligo ant 1.3.
For CCOC(=O)c1ccc(NS(=O)(=O)N2CCCCCC2)cc1 the results were PostGolgi yeast -3, Calb biofilm kill 6, tolC growth inh 35, PostGolgi ctrl -1, PTK2B oligo ant -3.1* and FAK blocker 0.

Screens from PubChem BioAssay.
